Results of several laboratories.
Each line is one published result; the experiments were not run side by side.
Observed: enzyme activity
Mode: inhibitor
rep main protease: Replicase polyprotein 1ab, main protease (rep, Severe acute respiratory syndrome coronavirus 2, UniProt P0DTD1)
rep papain-like protease: Replicase polyprotein 1ab, papain-like protease (rep, Severe acute respiratory syndrome coronavirus 2, UniProt P0DTD1)

CC[C@@H](C)[C@@H](NC(=O)[C@@H](CCC(=O)O)NC(=O)[C@H](NC(=O)[C@@H](CCC(N)=O)NC(=O)[C@H]1CCCN1C(=O)[C@@H](CCC(N)=O)NC(=O)[C@@H](Cc1c[nH]c2ccccc12)NC(C)=O)C(C)C)C(=O)N[C@H](CO)C(=O)N[C@H](CCC(N)=O)C(=O)N[C@H](CO)C(=O)N1CCC[C@@H]1C(=O)N[C@H](Cc1c[nH]c2ccccc12)C(=O)N[C@H](CO)C(=O)N[C@H](Cc1c[nH]cn1)C(=O)N1CCC[C@@H]1C(=O)N[C@H](CO)C(=O)N[C@H](CCCNC(=N)N)C(N)=O — inhibition (rep main protease; fluorescence; 140 µM): 100%
CCOC(=O)COc1cc(C)cc2c1C(=O)C=CC2=O — inhibition (rep main protease; 1 µM): 94.6%
O=c1cc(-c2ccc(O)cc2)oc2cc(O)c(O)c(O)c12 — inhibition (rep papain-like protease; 50 µM): 65.7%
COc1cc2ccc(=O)oc2cc1O — inhibition (rep main protease; fluorescence; 10 µM; pH 7.2): 61%
S=c1[nH]c2ccccc2s1 — inhibition (rep main protease; 20 µM): 63.6%
Cn1c(C(=O)Nc2ccc(Cl)cc2)cc2c(=O)n3ccccc3nc21 — inhibition (rep main protease; 10 µM): 14%
O=c1c(O)c(-c2cc(O)c(O)c(O)c2)oc2cc(O)ccc12 — inhibition (rep main protease; 20 µM): 94.9%
O=C1C=CC(=O)c2ccccc21 — inhibition (rep main protease; 1 µM): 90.5%
C[C@]1(C(=O)NC[C@H](NC(=O)c2cncc3[nH]ccc23)c2ccc3ccccc3c2)CCNC1=O — inhibition (rep main protease; 5 µM): 13.7%
Clc1nc2ccccc2cc1/C=N\c1ccc(-c2nc3ccccc3[nH]2)cc1 — inhibition (rep papain-like protease; 100 µM): 25.3%
COc1cc(O)c2c(c1)OC/C(=C\c1ccc(O)cc1)C2=O — inhibition (rep main protease; 20 µM): 16.7%
CC(=O)Nc1ccc(-c2cnc(/N=C\c3cc4ccccc4nc3Cl)s2)cc1 — inhibition (rep papain-like protease; 10 µM): 39%
O=C(Nc1cccc(C(F)(F)F)c1)c1ccc([N+](=O)[O-])o1 — inhibition (rep main protease; 20 µM): 1.47%
COc1ccc(/C=C\C(=O)NC(=S)Nc2ccc(S(=O)(=O)NC(N)=O)cc2)cc1OC — inhibition (rep main protease; 100 µg/mL): 0%
CCN(CC)C(=S)SSC(=S)N(CC)CC — inhibition (rep main protease; fluorescence; 10 µM; pH 7.2): 100%
CC(C)=CCc1cc(-c2oc3cc(O)cc(O)c3c(=O)c2O)ccc1O — inhibition (rep papain-like protease; 8 µM): 59.9%
Cc1cc(OCc2ccccc2)c2c(c1)C(=O)C=CC2=O — inhibition (rep main protease; 1 µM): 91.1%
Oc1cc(O)c2c(c1)OC(c1ccc(O)c(O)c1)C(O)C2 (stereo not drawn) — inhibition (rep main protease; 20 µM): 22.6%
C[C@@H]1O[C@@H](O[C@@H]2[C@@H](O)[C@H](OCCc3ccc(O)c(O)c3)O[C@H](CO)[C@H]2OC(=O)/C=C/c2ccc(O)c(O)c2)[C@H](O)[C@H](O)[C@H]1O — inhibition (rep main protease; 100 µM): 97%
Cc1ccc(NC(=O)c2cc3c(=O)n4cccc(C)c4nc3n2C)cc1Cl — inhibition (rep main protease; 1 µM): 6.4%
COc1cc(C[C@@H](C)[C@@H](C)Cc2ccc(O)c(OC)c2)ccc1O — inhibition (rep main protease; FRET; 8 µM): 45%
O=C(O)[C@H]1O[C@@H](Oc2cc3oc(-c4ccc(O)cc4)cc(=O)c3c(O)c2O)[C@H](O)[C@@H](O)[C@@H]1O — inhibition (rep papain-like protease; 50 µM): 41.8%
Cc1cccn2c(=O)c3cc(C(=O)Nc4ccc(N(C)C)cc4)n(C)c3nc12 — inhibition (rep main protease; 1 mM): 64%
NC(=S)NNc1ccc(S(N)(=O)=O)cc1 — inhibition (rep main protease; 20 µM): 42.1%
Cc1cc(NC(=O)c2cc3c(=O)n4cccc(C)c4nc3n2C)ccc1Br — inhibition (rep main protease; 100 µM): 59%
CC[PH](CC)(CC)[Au][S][C@@H]1O[C@H](COC(C)=O)[C@@H](OC(C)=O)[C@H](OC(C)=O)[C@H]1OC(C)=O — inhibition (rep main protease; 20 µM): 100%
CC[C@H](NC(=O)OCc1ccccc1)C(=O)N[C@H](C(=O)N[C@@H](Cc1ccccc1)C(=O)N(C)N(C#N)CCC(N)=O)C(C)(C)C — inhibition (rep main protease; fluorescence; 50 µM; pH 7.2): 100%
O=C(/C=C/c1ccc(O)c(O)c1)OC1CC(OC(=O)/C=C/c2ccc(O)c(O)c2)(C(=O)O)CC(O)C1O (stereo not drawn) — inhibition (rep papain-like protease; 50 µM): 14.4%
Cc1ccc2nc(Cl)c(/C=N/NC(=O)c3ccncc3)cc2c1 — inhibition (rep papain-like protease; 100 µM): 38.4%
COc1cc([C@H]2OC[C@H]3[C@@H]2CO[C@H]3c2ccc(OC)c(OC)c2)ccc1O — inhibition (rep main protease; 100 µM): 11.4%
O=C1C=C(O)C(=O)c2ccccc21 — inhibition (rep main protease; 10 µM): -1.7%
Oc1ccc([C@H]2COc3cc(O)ccc3C2)cc1 — inhibition (rep main protease; 50 µM): 18.5%
Cn1c(C(=O)Nc2ccc3c(c2)OCCO3)cc2c(=O)n3ccccc3nc21 — inhibition (rep main protease; 10 µM): 42%
CCc1cscc1C(=O)N1Cc2ccccc2C[C@H]1CNC(=O)c1cccc2[nH]ncc12 — inhibition (rep main protease; 5 µM): 10.8%
Cc1ccc(NC2C=CS(=O)(=O)C2)cc1 (stereo not drawn) — inhibition (rep main protease; 20 µM): 2.03%
O=C(/C=C/c1ccc(O)c(O)c1)O[C@@H]1C[C@](O)(C(=O)O)C[C@@H](O)[C@H]1O — inhibition (rep main protease; FRET; 10 µM; 10 min): < 25%
CC(=O)Nc1ccc(C2NN=C(c3ccc(C(F)(F)F)cn3)N2)cc1 (stereo not drawn) — inhibition (rep main protease; 20 µM): 4.63%
CN(C)C(=S)SC(=S)N(C)C — inhibition (rep main protease; 20 µM): -6.7%
COc1cccc2c1C(=O)C(C(C)=O)=CC2=O — inhibition (rep main protease; 0.1 µM): 35.2%
O=C(CCc1ccc(O)cc1)c1c(O)cc(O)cc1O[C@@H]1O[C@H](CO)[C@@H](O)[C@H](O)[C@H]1O — inhibition (rep main protease; FRET; 10 µM; 10 min): 25 to 50%
O=C(NC[C@H](NC(=O)c1cncc2ccccc12)c1ccc2ccccc2c1)c1cnc[nH]1 — inhibition (rep main protease; 5 µM): 18.9%
COCOc1cc(C)cc2c1C(=O)C=CC2=O — inhibition (rep main protease; 0.1 µM): 3%
